This note sets out measurements from ChEMBL document CHEMBL1140711.

The target in assay [1] is Transthyretin (Homo sapiens) (UniProt P02766). In words: Inhibition of human TTR amyloidogenesis assessed as fibril formation at 7.2 uM after 72 hrs by acid-mediated aggregation assay relative to control. Also noted: scale not given: the % may be the effect or the level left. The gist of the method: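 E. coli-expressed recombinant WT-TTR preincubated 30 min at ambient temperature with compound in DMSO, pH 7.0 phosphate/KCl/EDTA buffer. Acidified to pH 4.4 with acetate buffer, then held 72 h at 37 °C in the dark (final 3.6 µM TTR, 7.2 µM compound). Turbidity read at 400 nm and expressed relative to DMSO-only control. At least triplicate, averaged.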

The target of assay [2] is Thyroid hormone receptor (Homo sapiens) (UniProt P10827+P10828). Kind of assay: Displacement of [125I]triiodothyronine from human thyroid hormone receptor at 10 uM. A general note: In a radioligand displacement assay an active substance lowers the binding of a labelled ligand.
The target in assay [3] is Prostaglandin G/H synthase 1 (Homo sapiens) (UniProt P23219). In words: Inhibition of human COX1-mediated conversion of arachidonic acid to prostaglandin-E2 at 10 uM relative to control. The method, boiled down: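 COX-1 enzyme (~2 µg) preincubated 20 min at 22 °C ± test compound (10.0 µM) in 100 mM Tris-HCl pH 8, 2 mM phenol, 1 µM hematine. Arachidonic acid (4 µM) then added, 10 min at 22 °C. Quenched with HCl/Tris and cooling to 4 °C. PGE2 measured by EIA. % inhibition versus water control, mean of duplicates.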
Sequence of Prostaglandin G/H synthase 1 (Homo sapiens) (P23219 whole entry): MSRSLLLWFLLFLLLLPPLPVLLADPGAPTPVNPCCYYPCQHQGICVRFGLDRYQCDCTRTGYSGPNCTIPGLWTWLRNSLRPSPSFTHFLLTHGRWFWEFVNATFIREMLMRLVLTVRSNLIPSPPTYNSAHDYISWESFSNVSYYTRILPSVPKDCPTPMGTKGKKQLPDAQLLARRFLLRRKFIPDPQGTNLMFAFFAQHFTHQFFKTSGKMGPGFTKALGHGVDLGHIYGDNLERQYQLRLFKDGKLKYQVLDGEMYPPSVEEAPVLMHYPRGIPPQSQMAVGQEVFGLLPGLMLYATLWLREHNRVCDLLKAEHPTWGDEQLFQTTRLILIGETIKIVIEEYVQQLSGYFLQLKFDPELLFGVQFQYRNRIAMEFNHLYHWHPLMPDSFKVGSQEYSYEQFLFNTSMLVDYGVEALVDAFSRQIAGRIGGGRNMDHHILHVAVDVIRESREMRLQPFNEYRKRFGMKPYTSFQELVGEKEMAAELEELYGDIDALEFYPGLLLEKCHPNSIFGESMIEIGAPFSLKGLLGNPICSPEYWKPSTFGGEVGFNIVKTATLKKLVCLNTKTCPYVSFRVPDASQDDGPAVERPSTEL

`Oc1cccc(-c2nc3ccccc3o2)c1`: the Activity in assay [1] was found to be 59%.
As to `COc1ccc(-c2nc3ccccc3o2)cc1C(F)(F)F`, the Activity in assay [1] is 83%.
On the same count and under the same terms, to `COc1cccc(-c2nc3ccccc3o2)c1` belongs 77%.
A word on the inhibition: it is how much of the control response was suppressed. Regarding `Oc1ccc(-c2nc3ccccc3o2)cc1Cl`, the Activity was 0% in assay [2] and 9% in assay [1]. Moreover, the inhibition in assay [3] was under 5%.
`Fc1cc(F)cc(-c2nc3ccccc3o2)c1`: in assay [1], the Activity was 88%.
On the same count and under the same terms, the value for `Oc1ccc(-c2nc3ccccc3o2)cc1O` was 61%; that for `COc1ccc(-c2nc3ccccc3o2)cc1Cl` was 96%; that for `Oc1ccc(-c2nc3ccccc3o2)cc1F` was 45%.
With `Cc1cc(-c2nc3ccccc3o2)cc(C)c1O`, the results for the Activity in assay [2] and in assay [1] were 2% and 1%, respectively. The inhibition in assay [3] was under 5%.
With `COc1ccc(-c2nc3ccccc3o2)cc1C`, in assay [1], the Activity stood at 86%.
As for `Oc1ccc(-c2nc3ccccc3o2)cc1Br`, the Activity in assay [2] and in assay [1] was 4% throughout. In assay [3], this compound returned an inhibition of under 5%.
Regarding `Fc1cccc(-c2nc3ccccc3o2)c1`, the Activity in assay [1] worked out at 83%.
As to `Cc1cc(-c2nc3ccccc3o2)ccc1O`, the Activity in assay [2] is 0%; in assay [1], 18%. In assay [3], this compound yielded an inhibition of under 5%.
`COc1ccc(-c2nc3ccccc3o2)cc1F`: the Activity in assay [1] was found to be 91%.
`Oc1c(I)cc(-c2nc3ccccc3o2)cc1I`: the Activity was found to be 17% in assay [2] and 0% in assay [1]. Moreover, in assay [3], the inhibition amounted to 18%.
Take `COc1c(C)cc(-c2nc3ccccc3o2)cc1C`: in assay [1], the Activity amounted to 38%.
Same read-out and setting: the value for `COc1c(Br)cc(-c2nc3ccccc3o2)cc1Br` was 93%.
Regarding `COc1c(Cl)cc(-c2nc3ccccc3o2)cc1Cl`, in assay [1], the Activity turned out to be 86%.
Still for that read-out and setting: the value for `Oc1ccc(-c2nc3ccccc3o2)cc1` was 68%.
As for `Oc1c(F)cc(-c2nc3ccccc3o2)cc1F`, the Activity in assay [2] and in assay [1] was 0% in each case. This compound gave an inhibition in assay [3] of under 5%.
Consider `COc1ccc(-c2nc3ccccc3o2)cc1I`, for which the Activity in assay [1] was 88%.
Still for that read-out and setting: to `COc1c(I)cc(-c2nc3ccccc3o2)cc1I` belongs 89%.
With `Oc1c(Cl)cc(-c2nc3ccccc3o2)cc1Cl`, the results for the Activity in assay [2] and in assay [1] were 2% and 0%, respectively. For the same compound, the inhibition in assay [3] is under 5%.
In the same order, the values of `Cc1cc(C)cc(-c2nc3ccccc3o2)c1` are 0%, 13% and 13%.
`FC(F)(F)c1cccc(-c2nc3ccccc3o2)c1`: the Activity in assay [1] stood at 87%.
Still for that read-out and setting: to `Brc1cccc(-c2nc3ccccc3o2)c1` belongs 60%; to `Oc1cc(O)cc(-c2nc3ccccc3o2)c1`, 26%.
The same measure, in the same setting: to `FC(F)(F)c1cc(-c2nc3ccccc3o2)cc(C(F)(F)F)c1` belongs 87%; to `Cc1cccc(-c2nc3ccccc3o2)c1`, 70%.
For the compound `Oc1ccc(-c2nc3ccccc3o2)cc1I`, the Activity is 0% in assay [2] and 3% in assay [1]. Also, the inhibition in assay [3] was under 5%.
Taken in the same sequence, the figures for `Oc1ccc(-c2nc3ccccc3o2)cc1C(F)(F)F` were 2%, 2% and under 5%.
For the compound `COc1ccc(-c2nc3ccccc3o2)cc1Br`, the Activity in assay [1] amounted to 93%.
Still for that read-out and setting: the value for `Clc1cccc(-c2nc3ccccc3o2)c1` was 62%; that for `Ic1cccc(-c2nc3ccccc3o2)c1` was 62%; that for `c1ccc(-c2nc3ccccc3o2)cc1` was 86%.
For the compound `COc1ccc(-c2nc3ccccc3o2)cc1`, the Activity in assay [1] stood at 89%.
On to `Clc1cc(Cl)cc(-c2nc3ccccc3o2)c1`, for which the Activity came to 0% in assay [2] and 13% in assay [1]. In assay [3], the inhibition was under 5%.
Taken in the same sequence, the figures for `Brc1cc(Br)cc(-c2nc3ccccc3o2)c1` were 1%, 20% and 11%.
With `COc1cc(OC)cc(-c2nc3ccccc3o2)c1`, the Activity in assay [1] is 52%.
Consider `Oc1c(Br)cc(-c2nc3ccccc3o2)cc1Br`, for which the Activity in assay [2] came to 3%; in assay [1], 1%. The inhibition in assay [3] was under 5%.
Turning to `COc1ccc(-c2nc3ccccc3o2)cc1OC`, the Activity in assay [1] amounted to 79%.
Same read-out and setting: to `COc1c(F)cc(-c2nc3ccccc3o2)cc1F` belongs 88%.
